Among the data in ChEMBL document CHEMBL1128568, “Design and structure-activity relationships of C-terminal cyclic neurotensin fragment analogues” (J Med Chem, 1995) are Ki values, retold here.

The test can be described thus: Binding affinity against neurotensin receptor. The essentials: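 Neonatal (10-day postnatal) mouse brain membranes, cerebellum removed, washed by repeated 100000g spins in 5 mM Tris pH 7.5, resuspended 1 g wet weight/mL in 50 mM Tris pH 7.4 with BSA, bacitracin, EDTA, phenanthroline, PMSF. Competition against [3H]NT (0.20 nM final) or [125I-Tyr3]NT (0.21 nM final), 30 min at 25 °C. Separation by filtration on PEI-soaked GF/B filters. Nonspecific binding with 1 μM NT.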

Each structure is given as a SMILES string. pKi: −log10 of the molar value. Non-standard residues stand in square brackets, D forms with d. Residues, ends and D or L forms follow the SMILES beside them. NMeR = CN[C@@H](CCCNC(=N)N)C(=O)O; Tle = CC(C)(C)[C@H](N)C(=O)O

By pKi is commonly meant the Ki on a negative log10 scale, so that one unit is a factor of ten. Compound `CC(C)C[C@H](NC(=O)[C@@H](N)CCC(=O)O)C(=O)N[C@@H](Cc1ccc(O)cc1)C(=O)N[C@@H](CCC(=O)O)C(=O)N[C@@H](CC(N)=O)C(=O)N[C@@H](CCCCN)C(=O)N1CCC[C@H]1C(=O)N(C)[C@@H](CCCN=C(N)N)C(=O)N1C(=O)[C@H](CC(C)C)NC(=O)[C@@H](CCC(=O)O)NC(=O)[C@H](Cc2c[nH]c3ccccc23)NC(=O)[C@@H]2CCCN2C(=O)[C@@H]1CCCCN` showed a pKi of 5.80. Consider `CC(C)C[C@H](NC(=O)[C@@H](N)CCC(=O)O)C(=O)N[C@@H](Cc1ccc(O)cc1)C(=O)N[C@@H](CCC(=O)O)C(=O)N[C@@H](CC(N)=O)C(=O)N[C@@H](CCCCN)C(=O)N1CCC[C@H]1C(=O)N(C)[C@@H](CCCN=C(N)N)C(=O)N1C(=O)[C@H](CC(C)C)NC(=O)[C@H](CCC(=O)O)NC(=O)[C@H](Cc2c[nH]c3ccccc23)NC(=O)[C@@H]2CCCN2C(=O)[C@@H]1CCCCN`, for which the pKi is 6.11. `CC(C)C[C@H](NC(=O)[C@H]1NC(=O)[C@H](Cc2c[nH]c3ccccc23)NC(=O)[C@H]2CCCN2C(=O)[C@H](NC(=O)[C@H](CCCN=C(N)N)N(C)C(=O)[C@@H]2CCCN2C(=O)[C@H](CCCCN)NC(=O)[C@H](CC(N)=O)NC(=O)[C@H](CCC(=O)O)NC(=O)[C@H](Cc2ccc(O)cc2)NC(=O)[C@H](CC(C)C)NC(=O)[C@@H](N)CCC(=O)O)C(C)(C)SSC1(C)C)C(=O)O`: the pKi was 5.36. Consider `CC(C)C[C@H](NC(=O)[C@@H]1CSSC[C@@H](NC(=O)[C@H](CCCN=C(N)N)N(C)C(=O)[C@@H]2CCCN2C(=O)[C@H](CCCCN)NC(=O)[C@H](CC(N)=O)NC(=O)[C@H](CCC(=O)O)NC(=O)[C@H](Cc2ccc(O)cc2)NC(=O)[C@H](CC(C)C)NC(=O)[C@@H](N)CCC(=O)O)C(=O)N2CCC[C@@H]2C(=O)N[C@@H](Cc2c[nH]c3ccccc23)C(=O)N1)C(=O)O`, for which the pKi is 6.09. Regarding `CC(C)C[C@H](NC(=O)[C@H]1NC(=O)[C@H](Cc2c[nH]c3ccccc23)NC(=O)[C@H]2CCCN2C(=O)[C@H](NC(=O)[C@H](CCCN=C(N)N)N(C)C(=O)[C@@H]2CCCN2C(=O)[C@H](CCCCN)NC(=O)[C@H](CC(N)=O)NC(=O)[C@H](CCC(=O)O)NC(=O)[C@H](Cc2ccc(O)cc2)NC(=O)[C@H](CC(C)C)NC(=O)[C@@H](N)CCC(=O)O)CSSC1(C)C)C(=O)O`, the pKi is 7.08. Consider `CC(C)CC(NC(=O)CC[C@@H]1NC(=O)[C@H](Cc2c[nH]c3ccccc23)NC(=O)[C@@H]2CCCN2C(=O)[C@H](CCCCN)NC(=O)[C@H](CCCN=C(N)N)N(C)C(=O)CN(C(=O)[C@@H]2CCCN2C(=O)[C@H](CCCCN)NC(=O)[C@H](CC(N)=O)NC(=O)[C@H](CCC(=O)O)NC(=O)[C@H](Cc2ccc(O)cc2)NC(=O)[C@H](CC(C)C)NC(=O)[C@@H](N)CCC(=O)O)C1=O)C(=O)O` (some centres undefined), for which the pKi is 7.55. The figure for `CC(C)C[C@H](NC(=O)CC[C@@H]1NC(=O)[C@H](Cc2c[nH]c3ccccc23)NC(=O)[C@@H]2CCCN2C(=O)[C@H](CCCCN)NC(=O)[C@@H](CCCN=C(N)N)N(C(=O)[C@@H]2CCCN2C(=O)[C@H](CCCCN)NC(=O)[C@H](CC(N)=O)NC(=O)[C@H](CCC(=O)O)NC(=O)[C@H](Cc2ccc(O)cc2)NC(=O)[C@H](CC(C)C)NC(=O)[C@@H](N)CCC(=O)O)C1=O)C(=O)O` is 7.80; for `CC(C)C[C@H](NC(=O)[C@@H](N)CCC(=O)O)C(=O)N[C@@H](Cc1ccc(O)cc1)C(=O)N[C@@H](CCC(=O)O)C(=O)N[C@@H](CC(N)=O)C(=O)N[C@@H](CCCCN)C(=O)N1CCC[C@H]1C(=O)N1C(=O)[C@H](CC(C)C)NC(=O)[C@H](C(C)(C)C)NC(=O)[C@H](Cc2ccc(O)cc2)NC(=O)[C@@H]2CCCN2C(=O)[C@H](CCCCN)NC(=O)[C@H]1CCCN=C(N)N` it is 6.36. Compound `CC(C)C[C@H](NC(=O)[C@@H](N)CCC(=O)O)C(=O)N[C@@H](Cc1ccc(O)cc1)C(=O)N[C@@H](CCC(=O)O)C(=O)N[C@@H](CC(N)=O)C(=O)N[C@@H](CCCCN)C(=O)N1CCC[C@H]1C(=O)N1C(=O)[C@H](CCC(=O)O)NC(=O)[C@H](Cc2c[nH]c3ccccc23)NC(=O)[C@@H]2CCCN2C(=O)[C@H](CCCCN)NC(=O)[C@H]1CCCN=C(N)N` showed a pKi of less than 5.00. The figure for `CC(C)C[C@H](NC(=O)[C@@H](N)CCC(=O)O)C(=O)N[C@@H](Cc1ccc(O)cc1)C(=O)N[C@@H](CCC(=O)O)C(=O)N[C@@H](CC(N)=O)C(=O)N[C@@H](CCCCN)C(=O)N1CCC[C@H]1C(=O)N1C(=O)[C@H](CC(C)C)NC(=O)[C@H](C(C)(C)C)NC(=O)[C@H](Cc2c[nH]c3ccccc23)NC(=O)[C@@H]2CCCN2C(=O)[C@H](CCCCN)NC(=O)[C@@H]1CCCN=C(N)N` is 6.39; for `CC(C)C[C@H](NC(=O)CC[C@@H]1NC(=O)[C@H](Cc2c[nH]c3ccccc23)NC(=O)[C@@H]2CCCN2C(=O)[C@H](C)NC(=O)[C@@H](CCCN=C(N)N)N(C(=O)[C@@H]2CCCN2C(=O)[C@H](CCCCN)NC(=O)[C@H](CC(N)=O)NC(=O)[C@H](CCC(=O)O)NC(=O)[C@H](Cc2ccc(O)cc2)NC(=O)[C@H](CC(C)C)NC(=O)[C@@H](N)CCC(=O)O)C1=O)C(=O)O` it is less than 5.00; for `CC(C)C[C@H](NC(=O)C[C@@H]1NC(=O)[C@H](Cc2c[nH]c3ccccc23)NC(=O)[C@@H]2CCCN2C(=O)[C@H](CCCCN)NC(=O)[C@@H](CCCN=C(N)N)N(C(=O)[C@@H]2CCCN2C(=O)[C@H](CCCCN)NC(=O)[C@H](CC(N)=O)NC(=O)[C@H](CCC(=O)O)NC(=O)[C@H](Cc2ccc(O)cc2)NC(=O)[C@H](CC(C)C)NC(=O)[C@@H](N)CCC(=O)O)C1=O)C(=O)O` it is 6.04. `CC(C)C[C@H](NC(=O)[C@@H](N)CCC(=O)O)C(=O)N[C@@H](Cc1ccc(O)cc1)C(=O)N[C@@H](CCC(=O)O)C(=O)N[C@@H](CC(N)=O)C(=O)N[C@@H](CCCCN)C(=O)N1CCC[C@H]1C(=O)N1C(=O)[C@H](CCC(=O)NCC(=O)O)NC(=O)[C@H](Cc2c[nH]c3ccccc23)NC(=O)[C@@H]2CCCN2C(=O)[C@H](CCCCN)NC(=O)[C@H]1CCCN=C(N)N` gave a negative logarithm of the Ki (pKi) of 6.60. Turning to `CC(C)C[C@H](NC(=O)CCC[C@@H]1NC(=O)[C@H](Cc2c[nH]c3ccccc23)NC(=O)[C@@H]2CCCN2C(=O)[C@H](CCCCN)NC(=O)[C@H](CCCN=C(N)N)N(C(=O)[C@@H]2CCCN2C(=O)[C@H](CCCCN)NC(=O)[C@H](CC(N)=O)NC(=O)[C@H](CCC(=O)O)NC(=O)[C@H](Cc2ccc(O)cc2)NC(=O)[C@H](CC(C)C)NC(=O)[C@@H](N)CCC(=O)O)C1=O)C(=O)O`, the pKi is 6.08. In turn, `CC(C)C[C@H](NC(=O)[C@@H](N)CCC(=O)O)C(=O)N[C@@H](Cc1ccc(O)cc1)C(=O)N[C@@H](CCC(=O)O)C(=O)N[C@@H](CC(N)=O)C(=O)N[C@@H](CCCCN)C(=O)N1CCC[C@H]1C(=O)N(C)[C@@H](CCCN=C(N)N)C(=O)N1C(=O)[C@H](CC(C)C)NC(=O)[C@@H](CCC(=O)O)NC(=O)[C@H](Cc2c[nH]c3ccccc23)NC(=O)[C@@H]2CCCN2C(=O)[C@H]1CCCCN` gave a pKi of 5.60. The same measure for `CC(=O)N(C(=O)[C@@H]1CCCN1C(=O)[C@H](CCCCN)NC(=O)[C@H](CC(N)=O)NC(=O)[C@H](CCC(=O)O)NC(=O)[C@H](Cc1ccc(O)cc1)NC(=O)[C@H](CC(C)C)NC(=O)[C@@H](N)CCC(=O)O)[C@@H](CCCN=C(N)N)C(=O)N[C@@H](CCCCN)C(=O)N1CCC[C@H]1C(=O)N[C@@H](Cc1c[nH]c2ccccc12)C(=O)N[C@@H](CCC(N)=O)C(=O)N[C@@H](CC(C)C)C(=O)O`: 6.59. Turning to `CC(C)C[C@H](NC(=O)[C@H](CCC(=O)O)NC(=O)[C@H](Cc1c[nH]c2ccccc12)NC(=O)[C@@H]1CCCN1C(=O)[C@H](CCCCN)NC(=O)[C@H](CCCN=C(N)N)N(C)C(=O)[C@@H]1CCCN1C(=O)[C@H](CCCCN)NC(=O)[C@H](CC(N)=O)NC(=O)[C@H](CCC(=O)O)NC(=O)[C@H](Cc1ccc(O)cc1)NC(=O)[C@H](CC(C)C)NC(=O)[C@@H](N)CCC(=O)O)C(=O)O` (H-ELYENKP[NMeR]KPWEL-OH), the pKi is less than 5.00. As to `CC(C)C[C@H](NC(=O)[C@@H](NC(=O)[C@H](Cc1c[nH]c2ccccc12)NC(=O)[C@@H]1CCCN1C(=O)[C@H](CCCCN)NC(=O)[C@H](CCCN=C(N)N)N(C)C(=O)[C@@H]1CCCN1C(=O)[C@H](CCCCN)NC(=O)[C@H](CC(N)=O)NC(=O)[C@H](CCC(=O)O)NC(=O)[C@H](Cc1ccc(O)cc1)NC(=O)[C@H](CC(C)C)NC(=O)[C@@H](N)CCC(=O)O)C(C)(C)C)C(=O)O` (H-ELYENKP[NMeR]KPW[Tle]L-OH), the pKi was 9.17.

`CC(C)CC(NC(=O)CC[C@H]1NC(=O)[C@H](Cc2c[nH]c3ccccc23)NC(=O)[C@@H]2CCCN2C(=O)[C@H](CCCCN)NC(=O)[C@@H](CCCN=C(N)N)N(C(=O)[C@@H]2CCCN2C(=O)[C@H](CCCCN)NC(=O)[C@H](CC(N)=O)NC(=O)C(CCC(=O)O)NC(=O)[C@H](Cc2ccc(O)cc2)NC(=O)[C@H](CC(C)C)NC(=O)C(N)CCC(=O)O)C1=O)C(=O)O` (stereo in doubt) showed a pKi of less than 5.00.
